The values that follow come from paper PMC2633595 (Analytical biochemistry, 2008).

The target of series [1] is T1, GST-Rab7 (Canis lupus familiaris, UniProt P18067). The class given is binding, canine. The note with it: for maximal binding Bmax: GST-Rab7, 1 mM MgCl2. The gist of the method: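 Canine GST-Rab7 from E. coli, glutathione-purified, loaded at 1 µM onto glutathione beads (4°C, overnight, HPS buffer, 1 mM DTT). 10^4 beads incubated 2 h at 4°C with 0–2 µM BODIPY FL GTP, GDP or GTP-γ-NH in 1 mM EDTA or 1 mM MgCl2. Diluted ≥10-fold and read by flow cytometry. Fluorescein calibration beads gave BODIPY/bead. Bmax and Kd from hyperbolic fit.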

The target of series [2] is T1, GST-Rab7. It is filed as binding, canine. The note with it: competition with 100 nM BODIPY FL GTP, 1 mM EDTA buffer. The method, boiled down: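 Canine Rab7 GST fusion expressed in BL21(DE3) E. coli and glutathione-affinity purified. 1 µM protein loaded overnight at 4°C onto glutathione Superdex beads in HPS buffer (HEPES pH 7.5, KCl, NaCl, dodecyl maltoside) with 1 mM DTT, then washed. 10^4 beads incubated 2 h at 4°C with 100 nM BODIPY FL GTP plus unlabeled GDP or GTP-γ-S. Read by flow cytometry; fitted EC50 converted to Ki.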

The target of series [3] is T1, GST-Rab7. Nature of the series: Kinetic assays. The class given is binding, canine. The note with it: for koff: GST-Rab7, 1 mM EDTA buffer.
For a further series, the target named is GST-RhoA (Homo sapiens, UniProt P61586). The class given is binding. The note with it: for maximal binding Bmax: 1 mM MgCl2; for Bmax / Kd: 1 mM MgCl2 buffer. The method, boiled down:
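GST-RhoA purified from E. coli. Loaded at 1 µM overnight at 4°C onto glutathione beads in HPS buffer with 1 mM DTT and 1 mM MgCl2, then washed twice. 10^4 beads incubated 2 h at 4°C with 0–2 µM BODIPY FL GTP or GTP-γ-NH in 1 mM MgCl2. Diluted ≥10-fold and read by flow cytometry. Signal calibrated to BODIPY/bead with fluorescein beads. Bmax and Kd from hyperbolic fit.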

A further series deals with Rab7. The note with it: nucleotide free system ref 11; cited from earlier work.
Setting [4] is: GST-Rab7, 1 mM EDTA buffer, 2 h at 4°C.

Entries after “also recorded” stand apart in the source; their conditions may differ. Like-named read-outs stand apart in the source and are kept apart here.

Sequence of GST-RhoA (P61586 whole entry): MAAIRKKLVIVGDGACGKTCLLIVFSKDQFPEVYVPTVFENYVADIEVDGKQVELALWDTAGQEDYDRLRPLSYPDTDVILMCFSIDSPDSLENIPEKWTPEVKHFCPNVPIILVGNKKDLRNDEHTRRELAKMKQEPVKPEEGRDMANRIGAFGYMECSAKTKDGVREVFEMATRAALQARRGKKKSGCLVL
T1 sequence (P18067 whole entry): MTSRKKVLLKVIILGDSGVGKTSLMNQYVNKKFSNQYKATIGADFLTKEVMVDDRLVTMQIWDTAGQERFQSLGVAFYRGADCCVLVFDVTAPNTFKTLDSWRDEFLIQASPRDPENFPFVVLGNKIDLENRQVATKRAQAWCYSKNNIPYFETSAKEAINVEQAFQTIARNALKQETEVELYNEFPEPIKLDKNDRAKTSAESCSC

The Ki is a dissociation constant, usually derived from enzyme kinetics or from competition with a known ligand. For `Nc1nc2c(ncn2[C@@H]2O[C@H](COP(=O)(O)OP(=O)(O)O)[C@@H](O)[C@H]2O)c(=O)[nH]1` [GDP], at GST-Rab7 [1] (GST-Rab7), the “higher affinity of Rab7 for GDP relative to GTP” value is 3 fold. Besides, the Ki at GST-Rab7 [2] stood at 13 ± 5 nM. Besides, the “slower dissociation rate of GDP” value at GST-Rab7 [3] (GST-Rab7, relative to GTP) is listed as 3 fold.
Take `Nc1nc2c(ncn2[C@@H]2O[C@H](COP(=O)(O)OP(=O)(O)OP(O)(O)=S)[C@@H](O)[C@H]2O)c(=O)[nH]1` [GTP-γ-S]: on GST-Rab7 [2], the affinity corresponds to a Ki of 40 ± 10 nM.
Usually Kd stands for the equilibrium constant for the complex coming apart. In the case of “BODIPY FL GDP 2′-(or-3′)-O-(N-(2-aminoethyl)urethane)”, the “higher affinity of Rab7 for GDP relative to GTP” value at GST-Rab7 [1] (GST-Rab7) is 3 fold. For the same compound, the Bmax on GST-Rab7 [1] (GST-Rab7, 1 mM EDTA buffer) is given as 2000 ± 400 10^3 BODIPY/bead. On GST-Rab7 [1] (setting [4]), this compound yielded a Kd of 54 ± 15 nM. In addition, the koff at GST-Rab7 [3] is 2.3 ± 1.5 × 10^−3 sec^−1.
“BODIPY FL GTP 2’-(or-3’)-O-(N-(2-aminoethyl)urethane”: the “decrease in affinity in the absence of Mg^2+” value on GST-Rab7 [1] (GST-Rab7) came to 8 fold. The maximal binding at GST-Rab7 [1] (GST-Rab7, 1 mM EDTA) is given as 1600 × 10^3 fluorophores/bead. Also, the Bmax is given as 1600 ± 400 10^3 BODIPY/bead at GST-Rab7 [1] (GST-Rab7, 1 mM EDTA buffer); 650 ± 10 10^3 BODIPY/bead at GST-Rab7 [1] (GST-Rab7, 1 mM MgCl2 buffer); 700 ± 20 10^3 BODIPY/bead on GST-RhoA. The Kd worked out at 150 ± 62 nM at GST-Rab7 [1] (setting [4]); 20 ± 5 nM at GST-Rab7 [1] (GST-Rab7, 1 mM MgCl2 buffer); 80 ± 10 nM at GST-RhoA. The “maximal binding Bmax” value on GST-Rab7 [1] is recorded as 650 × 10^3 fluorophores/bead; at GST-RhoA it was 700 × 10^3 fluorophores/bead. For the same compound, the “faster dissociation of GTP compared to GDP” value on GST-Rab7 [3] (GST-Rab7) was 3 fold. The koff on GST-Rab7 [3] is 7.0 ±3.0 × 10^−3 sec^−1. The “t1/2 (observed on-rate half-time)” value at GST-Rab7 [3] (GST-Rab7, 1 mM EDTA, 50-500 nM BODIPY FL GTP) was determined as 11.1 ± 0.6 min. The “dissociation rate faster in the absence of Mg^2+ relative to Mg^2+ present” value on GST-Rab7 [3] (GST-Rab7, competed by excess unlabeled nucleotide) was 7 times. Besides, the “koff Mg^2+” value at GST-Rab7 [3] (GST-Rab7, with Mg^2+) was 0.0013 s⁻¹.
Consider BODIPY FL GTP-γ-NH amide, for which, at GST-Rab7 [1] (GST-Rab7), the “binding to GST-Rab7 (in words)” value was “unique inability; also recorded: marked inability to bind”. Further, the “maximal binding Bmax” value at GST-Rab7 [1] was 60 × 10^3 fluorophores/bead. Further, on GST-Rab7 [1] (GST-Rab7, 1 mM MgCl2 buffer), the Bmax is 60 ± 5 10^3 BODIPY/bead and the Kd worked out at 70 ± 20 nM. Moreover, the “lower binding affinity relative to BODIPY FL GTP” value at GST-Rab7 [1] (GST-Rab7, with Mg^2+) is reported as 90%. Besides, at GST-RhoA, the “maximal binding Bmax” value is 710 × 10^3 fluorophores/bead; the Bmax is reported as 710 ± 15 10^3 BODIPY/bead; the affinity, expressed as Kd, was 95 ± 10 nM.
Regarding methylanthraniloyl (mant) GTP, at Rab7, the Kd was 6 nM.
